Source: ChEMBL document CHEMBL1944567, “Synthesis, biological evaluation, and molecular modeling of chalcone derivatives as potent inhibitors of Mycobacterium tuberculosis protein tyrosine phosphatases (PtpA and PtpB)” (J Med Chem, 2012)

Tests used:
[1] = target: T1, Low molecular weight protein-tyrosine phosphatase A (Mycobacterium tuberculosis) (UniProt P9WIA1); experiment: Inhibition of Mycobacterium tuberculosis PTP-A using p-nitrophenyl phosphate as substrate at 25 uM measured for 10 mins by spectrofluorimetry
T1 sequence (whole entry): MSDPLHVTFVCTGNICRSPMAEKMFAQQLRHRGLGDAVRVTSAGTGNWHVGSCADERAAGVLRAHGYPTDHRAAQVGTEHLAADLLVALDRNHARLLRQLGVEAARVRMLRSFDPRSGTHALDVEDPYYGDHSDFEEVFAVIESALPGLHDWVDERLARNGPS
In short: (§1)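 Single-point screen at 25 μM final compound, added from 1.0 × 10−3 M DMSO stock, with recombinant Mtb PtpA or PtpB (0.4 μg/μL final) in 20 mM imidazole pH 7.0 with 40 mM pNPP. Reaction started by adding enzyme. p-Nitrophenol release read at 410 nm every min for 10 min at 37 °C. Residual activity was taken from the absorbance difference between 6 and 2 min; two experiments, each in triplicate.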

[2] = Solubility of the compound; format: physicochemical
[3] = target: T2, Phosphotyrosine-protein phosphatase PTPB (Mycobacterium tuberculosis) (UniProt P96830); experiment: Inhibition of Mycobacterium tuberculosis PTP-B using p-nitrophenyl phosphate as substrate at 25 uM measured for 10 mins by spectrofluorimetry; in short: as §1
T2 sequence (whole entry): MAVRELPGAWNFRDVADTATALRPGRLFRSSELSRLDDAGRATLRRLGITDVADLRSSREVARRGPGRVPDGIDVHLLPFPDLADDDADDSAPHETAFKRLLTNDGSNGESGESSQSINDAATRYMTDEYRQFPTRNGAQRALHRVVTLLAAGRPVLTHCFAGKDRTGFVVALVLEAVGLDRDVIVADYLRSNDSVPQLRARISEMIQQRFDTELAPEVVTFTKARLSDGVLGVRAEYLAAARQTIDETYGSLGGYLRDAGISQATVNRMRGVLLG

O=C1COc2ccc(C(=O)/C=C/c3ccc4ccccc4c3)cc2N1
inhibition [1]: 0%
solubility [2]: soluble
inhibition [3]: 24%

O=C(/C=C/c1ccc(-c2ccccc2[N+](=O)[O-])o1)c1ccc2ccccc2c1
inhibition [1]: 9%
solubility [2]: soluble
inhibition [3]: 7%

O=C(/C=C/c1ccc(Cl)c(C(F)(F)F)c1)c1ccc2ccccc2c1
inhibition [1]: 13%
solubility [2]: soluble
inhibition [3]: 0%

COc1cc(OC)c(C(=O)/C=C/c2ccc3c(c2)OCO3)c(OC)c1
inhibition [1]: 0%
solubility [2]: soluble
inhibition [3]: 15%

O=C(/C=C/c1cc(Cl)cc(Cl)c1)c1ccc2ccccc2c1
inhibition [1]: 19%
solubility [2]: soluble
inhibition [3]: 29%

COc1cc(/C=C/C(=O)c2ccc3c(c2)OCO3)ccc1OCc1ccccc1
inhibition [1]: 12%
solubility [2]: soluble
inhibition [3]: 0%

O=C(/C=C/c1ccc2ccccc2c1)c1cc(Cl)ccc1Cl
inhibition [1]: 0%
solubility [2]: soluble
inhibition [3]: 20%

O=C(/C=C/c1cccs1)c1ccc2c(c1)OCO2
inhibition [1]: 7%
solubility [2]: soluble
inhibition [3]: 0%

COc1ccc(/C=C/C(=O)c2ccc3c(c2)OCO3)cc1
inhibition [1]: 17%
solubility [2]: soluble
inhibition [3]: 11%

O=C(/C=C/c1cccc(C(F)(F)F)c1)c1ccc2ccccc2c1
inhibition [1]: 24%
solubility [2]: soluble
inhibition [3]: 0%

O=C(/C=C/c1cccc(Cl)c1)c1ccc2c(c1)OCO2
inhibition [1]: 23%
solubility [2]: soluble
inhibition [3]: 0%

O=C(/C=C/c1ccc(C(F)(F)F)cc1)c1ccc2c(c1)OCO2
inhibition [1]: 7%
solubility [2]: soluble
inhibition [3]: 0%

O=C(/C=C/c1ccc(F)cc1)c1ccc2c(c1)OCO2
inhibition [1]: 0%
solubility [2]: soluble
inhibition [3]: 0%

COc1cc(OC)c(OC)cc1/C=C/C(=O)c1ccc2ccccc2c1
inhibition [1]: 7%
solubility [2]: soluble
inhibition [3]: 0%

COc1cc(/C=C/C(=O)c2ccc3c(c2)OCO3)ccc1O
inhibition [1]: 0%
solubility [2]: soluble
inhibition [3]: 0%

COc1ccc2nc(Cl)c(/C=C/C(=O)c3ccc4ccccc4c3)cc2c1
inhibition [1]: 22%
solubility [2]: soluble
inhibition [3]: 17%

O=C(/C=C/c1cccc2ccccc12)c1ccc2c(c1)OCO2
inhibition [1]: 8%
solubility [2]: soluble
inhibition [3]: 0%

COc1cc(OC)c(OC)cc1/C=C/C(=O)c1ccc2c(c1)OCO2
inhibition [1]: 19%
solubility [2]: soluble
inhibition [3]: 19%

O=C(/C=C/c1ccc2c(c1)OCO2)c1ccc2c(c1)OCO2
inhibition [1]: 6%
solubility [2]: soluble
inhibition [3]: 0%

O=C(/C=C/c1ccc(Br)cc1)c1ccc2ccccc2c1
inhibition [1]: 8%
solubility [2]: soluble
inhibition [3]: 24%

O=C(/C=C/c1cccc(Br)c1)c1ccc2ccccc2c1
inhibition [1]: 0%
solubility [2]: soluble
inhibition [3]: 20%

O=C(/C=C/c1cc2ccccc2nc1Cl)c1ccc2c(c1)OCO2
inhibition [1]: 19%
solubility [2]: soluble
inhibition [3]: 0%

CCCCOc1ccc(/C=C/C(=O)c2ccc3ccccc3c2)cc1
inhibition [1]: 8%
solubility [2]: soluble
inhibition [3]: 17%

COc1cc(OC)cc(C(=O)/C=C/c2ccc3ccccc3c2)c1
inhibition [1]: 0%
solubility [2]: soluble
inhibition [3]: 10%

O=C(/C=C/c1ccc2ccccc2c1)c1ccc(Cl)c(Cl)c1
inhibition [1]: 9%
solubility [2]: soluble
inhibition [3]: 18%

O=C(/C=C/c1ccc(-c2ccccc2[N+](=O)[O-])o1)c1ccc2c(c1)OCO2
inhibition [1]: 19%
solubility [2]: soluble
inhibition [3]: 10%

O=C(/C=C/c1ccc(Cl)c(C(F)(F)F)c1)c1ccc2c(c1)OCO2
inhibition [1]: 0%
solubility [2]: soluble
inhibition [3]: 0%

O=C(/C=C/c1ccc2c(c1)OCO2)c1ccc2ccccc2c1
inhibition [1]: 13%
solubility [2]: soluble
inhibition [3]: 0%

O=C(/C=C/c1ccccc1Cl)c1ccc2ccccc2c1
inhibition [1]: 0%
solubility [2]: soluble
inhibition [3]: 13%

O=C(/C=C/c1ccccc1F)c1ccc2ccccc2c1
inhibition [1]: 23%
solubility [2]: soluble
inhibition [3]: 0%

COc1cc(OC)c(C(=O)/C=C/c2ccc3ccccc3c2)cc1OC
inhibition [1]: 22%
solubility [2]: soluble
inhibition [3]: 14%

COc1cccc(/C=C/C(=O)c2ccc3ccccc3c2)c1
inhibition [1]: 10%
solubility [2]: soluble
inhibition [3]: 0%

O=C(/C=C/c1c(Cl)cccc1Cl)c1ccc2c(c1)OCO2
inhibition [1]: 13%
solubility [2]: soluble
inhibition [3]: 0%

O=C(/C=C/c1cccs1)c1ccc2ccccc2c1
inhibition [1]: 15%
solubility [2]: soluble
inhibition [3]: 0%

COc1cccc(OC)c1/C=C/C(=O)c1ccc2c(c1)OCO2
inhibition [1]: 4%
solubility [2]: soluble
inhibition [3]: 0%

COc1cc(/C=C/C(=O)c2ccc3c(c2)OCO3)cc(OC)c1OC
inhibition [1]: 5%
solubility [2]: soluble
inhibition [3]: 0%

O=C(/C=C/c1cccc(Cl)c1)c1ccc2ccccc2c1
inhibition [1]: 7%
solubility [2]: soluble
inhibition [3]: 0%

COc1cccc(/C=C/C(=O)c2ccc3c(c2)OCO3)c1
inhibition [1]: 10%
solubility [2]: soluble
inhibition [3]: 0%

O=C(/C=C/c1ccc(Cl)c(Cl)c1)c1ccc2ccccc2c1
inhibition [1]: 11%
solubility [2]: soluble
inhibition [3]: 28%

O=C(/C=C/c1cc(Cl)cc(Cl)c1)c1ccc2c(c1)OCO2
inhibition [1]: 14%
solubility [2]: soluble
inhibition [3]: 0%

O=C(/C=C/c1ccc2ccccc2c1)c1ccc2c(c1)OCO2
inhibition [1]: 12%
solubility [2]: soluble
inhibition [3]: 15%

COc1cc(OC)c(C(=O)/C=C/c2ccc3c(c2)OCO3)cc1OC
inhibition [1]: 8%
solubility [2]: soluble
inhibition [3]: 29%

O=C(/C=C/c1ccc(F)cc1)c1ccc2ccccc2c1
inhibition [1]: 13%
solubility [2]: soluble
inhibition [3]: 14%

COc1cc(OC)c(/C=C/C(=O)c2ccc3c(c2)OCO3)c(OC)c1
inhibition [1]: 5%
solubility [2]: soluble
inhibition [3]: 0%

O=C(/C=C/c1c(Cl)cccc1Cl)c1ccc2ccccc2c1
inhibition [1]: 16%
solubility [2]: soluble
inhibition [3]: 0%

COc1cc(/C=C/C(=O)c2ccc(Cl)s2)ccc1OCc1ccccc1
inhibition [1]: 5%
solubility [2]: soluble
inhibition [3]: 19%

N#Cc1ccc(/C=C/C(=O)c2ccc3ccccc3c2)cc1
inhibition [1]: 21%
solubility [2]: soluble
inhibition [3]: 20%

O=C(/C=C/c1ccccc1)c1ccc2ccccc2c1
inhibition [1]: 4%
solubility [2]: soluble
inhibition [3]: 16%

O=C(/C=C/c1cccc([N+](=O)[O-])c1)c1ccc2ccccc2c1
inhibition [1]: 12%
solubility [2]: soluble
inhibition [3]: 7%

CCCCOc1ccc(/C=C/C(=O)c2ccc3c(c2)OCO3)cc1
inhibition [1]: 11%
solubility [2]: soluble
inhibition [3]: 0%
